Test results reported in ChEMBL document CHEMBL4261549 (Medchemcomm, 2017).
Activity calls are given as the source filed them. The rule behind the calls is not given here.

Legend:
[1] = test system: PC-3; test: Antiproliferative activity against human PC3 cells after 48 hrs by MTT assay; format: functional, cell-based; conditions: PC-3, 48 h
Procedure, shortened: (§1)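 MTT dye-uptake viability assay; cells seeded at 2.5 × 10^3 per well, grown in RPMI 1640/DMEM with 10% FBS and penicillin/streptomycin at 37 °C, 5% CO2. Exposure to compounds for 48 h over 100 nM to 100 μM. IC50 versus untreated control, given as mean ± SD of three independent experiments.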

[2] = test system: HCT-116; test: Antiproliferative activity against human HCT116 cells after 48 hrs by MTT assay; format: functional, cell-based; conditions: HCT-116, 48 h; procedure, shortened: as §1
[3] = test system: MCF7; test: Antiproliferative activity against human MCF7 cells after 48 hrs by MTT assay; format: functional, cell-based; conditions: MCF7, 48 h; procedure, shortened: as §1
[4] = test system: PC-3; test: Induction of mitochondrial membrane potential loss in human PC3 cells after 24 hrs by JC1 staining based fluorescence microscopic method; format: functional, cell-based
Procedure, shortened: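 Treated PC-3 cells (1 × 10^6 per well) washed with cold PBS and stained with JC-1 at 1 μM final for 30 min at 37 °C. Aggregates and monomers assessed by fluorescence microscopy.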

[5] = test system: BPH-1; test: Antiproliferative activity against human BPH1 cells after 48 hrs by MTT assay; format: cell-based; conditions: BPH-1, 48 h
[6] = test system: PC-3; test: Induction of apoptosis in human PC3 cells assessed as caspase-3/7 activation by caspase3/7-Glo assay; format: functional, cell-based
Procedure, shortened: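 Cells seeded at 5 × 10^3 per well in 96-well plates for 24 h, then treated. Caspase-3/7 Glo reagent/substrate mix added for 25 min, and luminescence read.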

[7] = test system: PC-3; test: Effect on total mTOR protein expression in human PC3 cells at 2.5 to 4.5 uM after 24 hrs by Western blot method; format: ADME, cell-based; conditions: pc-3, 24 h
Procedure, shortened: (§2)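 PC-3 cells exposed to indicated concentrations or DMSO, then lysed. Equal protein amounts analysed by western blotting, with β-actin as loading control. Representative of three independent experiments.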

[8] = species on record: Homo sapiens; test: Inhibition of PI3K/Akt in human PC3 cells assessed as reduction in NF-kB dependant MMP9 activation after 48 hrs by gelatin zymographic method; format: cell-based
Procedure, shortened: (§3)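 Gelatin zymography. Subconfluent (70–80%) PC-3 cells in fresh medium incubated 48 h with increasing concentrations. Equal protein from conditioned media run on 7.5% SDS-PAGE containing 0.1% gelatin, 100 V, 3 h, 4 °C. Gels washed in 2% Triton X-100, incubated overnight at 37 °C in Tris-HCl pH 8.0/10 mM CaCl2 buffer, then Coomassie stained. BSA as loading control.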

[9] = test system: PC-3; test: Antimetastatic activity against human PC3 cells assessed as increase in E-cadherin protein expression at 2.5 to 4.5 uM after 24 hrs by Western blot method; format: functional, cell-based; procedure, shortened: as §2
[10] = species on record: Homo sapiens; test: Inhibition of PI3K/Akt in human PC3 cells assessed as reduction in NF-kB dependant MMP2 activation after 48 hrs by gelatin zymographic method; format: cell-based; procedure, shortened: as §3
[11] = test system: PC-3; test: Inhibition of colony formation in human PC3 cells at 2.5 to 4.5 uM after 5 days by crystal violet staining based inverted microscopic assay; format: functional, cell-based
Procedure, shortened: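 Clonogenic assay. PC-3 cells (1 × 10^3 per well) plated, medium replaced after 24 h, then exposed to graded concentrations or DMSO vehicle for 5 days. Colonies stained with crystal violet, counted randomly and imaged at 20×. Three independent experiments.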

[12] = test system: PC-3; test: Antimetastatic activity against human PC3 cells assessed as decrease in vimentin protein expression at 2.5 to 4.5 uM after 24 hrs by Western blot method; format: functional, cell-based; procedure, shortened: as §2
[13] = test system: PC-3; test: Antimigratory activity against human PC3 cells assessed as reduction in wound closure after 48 hrs by inverted microscopic assay; format: functional, cell-based; conditions: in the assay text read “24 hrs” for “48 hrs”
Procedure, shortened: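 Scratch assay. PC-3 cells (5 × 10^5 per well) grown 24 h to a confluent monolayer, then serum-starved 24 h. Monolayer scratched with a pipette tip and washed, then treated in 1.0% serum medium with graded concentrations or DMSO for 24 h. Photographed at 20×. % wound closure = [1 – (area t1/area t0) × 100%].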

[14] = species on record: Homo sapiens; test: Inhibition of PI3K/Akt in human PC3 cells assessed as downregulation of NF-kB dependant MMP2 protein expression at 2.5 to 4.5 uM after 24 hrs by Western blot method; format: cell-based; procedure, shortened: as §2
[15] = test system: PC-3; test: Inhibition of PI3K/Akt in human PC3 cells assessed as downregulation of NF-kB dependant MMP9 protein expression at 2.5 to 4.5 uM after 24 hrs by Western blot method; format: functional, cell-based; procedure, shortened: as §2
[16] = test system: PC-3; test: Inhibition of VEGF-induced cell scattering in human PC3 cells at 2.5 to 4.5 uM after 24 to 48 hrs by inverted microscopic assay; format: functional, cell-based
Procedure, shortened: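 PC-3 cells seeded at 1000 per well and grown 3–4 days into discrete colonies. Stimulated with VEGF in growth medium with graded concentrations. After overnight (24 h) incubation, individual colonies observed by bright-field/inverted microscopy and photographed. Representative of three experiments.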

[17] = species on record: Homo sapiens; test: Inhibition of PI3K/Akt signaling in human PC3 cells assessed as downregulation of NF-kB expression after 24 hrs by Western blot method; format: cell-based; procedure, shortened: as §2
[18] = test system: PC-3; test: Effect on total AKT protein expression in human PC3 cells at 2.5 to 4.5 uM after 24 hrs by Western blot method; format: ADME, cell-based; conditions: pc-3, 24 h; procedure, shortened: as §2
[19] = test system: PC-3; test: Anti-invasive activity against human PC3 cells assessed as increase in TIMP1 protein expression after 24 hrs by Western blot method; format: functional, cell-based; procedure, shortened: as §2
[20] = target: Serine/threonine-protein kinase mTOR (Homo sapiens) (UniProt P42345); test: Inhibition of mTOR phosphorylation in human PC3 cells at 2.5 to 4.5 uM after 24 hrs by Western blot method; format: cell-based; procedure, shortened: as §2
[21] = test system: PC-3; test: Anti-invasive activity against human PC3 cells after 48 hrs by Boyden chamber assay; format: functional, cell-based
Procedure, shortened: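 Matrigel (Boyden chamber) invasion kit used per manufacturer. PC-3 cells (1.2 × 10^6 per well) treated with graded concentrations or DMSO vehicle. Invaded cells counted per field and imaged at 20× magnification. Three independent experiments.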

[22] = target: RAC-alpha serine/threonine-protein kinase (Homo sapiens) (UniProt P31749); test: Inhibition of AKT phosphorylation in human PC3 cells at 2.5 to 4.5 uM after 24 hrs by Western blot method; format: cell-based; procedure, shortened: as §2
[23] = target: Serine/threonine-protein kinase mTOR (Homo sapiens) (UniProt P42345); test: Inhibition of mTOR signaling in human PC3 cells assessed as reduction in S6K protein expression at 2.5 to 4.5 uM after 24 hrs by Western blot method; format: cell-based; procedure, shortened: as §2

Chain of RAC-alpha serine/threonine-protein kinase (Homo sapiens) (P31749 whole entry): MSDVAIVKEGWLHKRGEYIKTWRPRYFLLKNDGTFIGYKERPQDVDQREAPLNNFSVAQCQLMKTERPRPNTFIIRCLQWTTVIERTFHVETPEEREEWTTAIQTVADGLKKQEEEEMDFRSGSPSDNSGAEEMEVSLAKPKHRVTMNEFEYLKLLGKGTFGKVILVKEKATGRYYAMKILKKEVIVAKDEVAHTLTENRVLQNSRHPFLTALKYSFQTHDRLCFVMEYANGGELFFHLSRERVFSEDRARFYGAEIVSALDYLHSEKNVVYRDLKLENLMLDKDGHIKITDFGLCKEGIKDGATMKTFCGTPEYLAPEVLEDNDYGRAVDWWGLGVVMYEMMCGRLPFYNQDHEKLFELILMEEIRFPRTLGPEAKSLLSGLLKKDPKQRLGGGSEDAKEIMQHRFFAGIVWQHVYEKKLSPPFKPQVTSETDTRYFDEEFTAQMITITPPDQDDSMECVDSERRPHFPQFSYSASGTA

COc1cc(/C=C/C(C)=O)ccc1OCc1cn(-c2cc(F)cc(Br)c2)nn1
IC50 [1]: 56.9 µM | IC50 [2]: 45.4 µM | IC50 [3]: 65.5 µM

COc1cc(/C=C/C(C)=O)ccc1OCc1cn(-c2ccc(C)cc2)nn1
IC50 [1]: 58.1 µM | IC50 [2]: 76.6 µM | IC50 [3]: > 100 µM

COc1cccc(-n2cc(COc3ccc(/C=C/C(C)=O)cc3OC)nn2)c1
IC50 [1]: 31.6 µM | IC50 [2]: 29.6 µM | IC50 [3]: 1.8 µM

COc1cc(/C=C/C(C)=O)ccc1OCc1cn(-c2ccc(-c3ccccc3)cc2)nn1
IC50 [1]: 56.8 µM | IC50 [2]: 65.2 µM | IC50 [3]: 65.4 µM

COc1cc(/C=C/C(C)=O)ccc1OCc1cn(-c2ccccc2OC)nn1
IC50 [1]: 2.04 µM | IC50 [2]: 25.7 µM | IC50 [3]: 29.1 µM

COc1cc(/C=C/C(C)=O)ccc1OCc1cn(-c2ccccc2CO)nn1
IC50 [1]: 50.3 µM | IC50 [2]: > 100 µM | IC50 [3]: 65.8 µM

COc1cc(/C=C/C(C)=O)ccc1OCc1cn(-c2ccc(C(F)(F)F)c(C(F)(F)F)c2)nn1
IC50 [1]: 67.2 µM | IC50 [2]: 57.8 µM | IC50 [3]: 87.4 µM

COc1cc(/C=C/C(C)=O)ccc1OCc1cn(-c2c(F)cccc2F)nn1
IC50 [1]: 24.2 µM | IC50 [2]: 37.7 µM | IC50 [3]: 2.03 µM

CCOC(=O)c1ccc(-n2cc(COc3ccc(/C=C/C(C)=O)cc3OC)nn2)cc1
IC50 [1]: 59.2 µM | IC50 [2]: 78.9 µM | IC50 [3]: > 100 µM

COc1cc(/C=C/C(C)=O)ccc1OCc1cn(-c2ccccc2Cl)nn1
IC50 [1]: 48 µM | IC50 [2]: 39 µM | IC50 [3]: 2.19 µM

COc1cc(/C=C/C(C)=O)ccc1OCc1cn(-c2c(Cl)cccc2Cl)nn1
Activity [4]: Dose-dependent effect | IC50 [5]: > 100 µM | Activity [6]: Active | Activity [7]: Non-Toxic | IC50 [1]: 3.07 µM | inhibition [8]: Dose-dependent effect | Activity [9]: Active | IC50 [2]: 2 µM | inhibition [10]: Dose-dependent effect | inhibition [11]: Active | Activity [12]: Active | Activity [13]: Dose-dependent effect | inhibition [14]: Active | inhibition [15]: Active | inhibition [16]: Active | inhibition [17]: Dose-dependent effect | Activity [18]: Non-Toxic | IC50 [3]: 26.6 µM | Activity [19]: Dose-dependent effect | inhibition [20]: Active | Activity [21]: Dose-dependent effect | inhibition [22]: Active | inhibition [23]: Active

C#CCOc1ccc(/C=C/C(C)=O)cc1OC
IC50 [1]: 40.2 µM | IC50 [2]: 49.7 µM | IC50 [3]: 65.4 µM

COc1cc(/C=C/C(C)=O)ccc1OCc1cn(-c2ccc(C=O)cc2)nn1
IC50 [1]: 80.7 µM | IC50 [2]: 76.2 µM | IC50 [3]: 86.4 µM

COc1cc(/C=C/C(C)=O)ccc1OCc1cn(-c2ccc(NC(=O)c3ccccc3)cc2)nn1
IC50 [1]: 76.8 µM | IC50 [2]: > 100 µM | IC50 [3]: 86.7 µM

COc1cc(/C=C/C(C)=O)ccc1O [DEHYDROZINGERONE]
IC50 [1]: 43.2 µM | IC50 [2]: 34.8 µM | IC50 [3]: 54.6 µM

COc1cc(/C=C/C(C)=O)ccc1OCc1cn(-c2ccccc2)nn1
IC50 [1]: 78.6 µM | IC50 [2]: 67.3 µM | IC50 [3]: > 100 µM

COc1cc(/C=C/C(C)=O)ccc1OCc1cn(-c2ccc(/N=N/c3ccccc3)cc2)nn1
IC50 [1]: 42.1 µM | IC50 [2]: > 100 µM | IC50 [3]: 75.9 µM

COc1cc(/C=C/C(C)=O)ccc1OCc1cn(-c2ccccc2O)nn1
IC50 [1]: 59.2 µM | IC50 [2]: 76.4 µM | IC50 [3]: > 100 µM

COc1cc(/C=C/C(C)=O)ccc1OCc1cn(-c2ccc([N+](=O)[O-])cc2)nn1
IC50 [1]: 46.7 µM | IC50 [2]: 96.3 µM | IC50 [3]: > 100 µM

COc1ccc(-n2cc(COc3ccc(/C=C/C(C)=O)cc3OC)nn2)cc1
IC50 [1]: 2.01 µM | IC50 [2]: 21.3 µM | IC50 [3]: 33.7 µM
